High-throughput results (PubChem)
Mdm2 MdmX PPI: inhibitors of human Mdm2-MdmX association, primary screen, cell-based, luminescence, split luciferase, SaOS-2, uHTS. SaOS-2 split-luciferase Mdm2/MdmX complementation. inhibition, % at 8 µM. actives 3% (n = 330,000). AID 485346, 2010;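 active = inhibition of at least 50% at 8 µM in the primary screen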
Target sequence (O15151 whole entry, looked up): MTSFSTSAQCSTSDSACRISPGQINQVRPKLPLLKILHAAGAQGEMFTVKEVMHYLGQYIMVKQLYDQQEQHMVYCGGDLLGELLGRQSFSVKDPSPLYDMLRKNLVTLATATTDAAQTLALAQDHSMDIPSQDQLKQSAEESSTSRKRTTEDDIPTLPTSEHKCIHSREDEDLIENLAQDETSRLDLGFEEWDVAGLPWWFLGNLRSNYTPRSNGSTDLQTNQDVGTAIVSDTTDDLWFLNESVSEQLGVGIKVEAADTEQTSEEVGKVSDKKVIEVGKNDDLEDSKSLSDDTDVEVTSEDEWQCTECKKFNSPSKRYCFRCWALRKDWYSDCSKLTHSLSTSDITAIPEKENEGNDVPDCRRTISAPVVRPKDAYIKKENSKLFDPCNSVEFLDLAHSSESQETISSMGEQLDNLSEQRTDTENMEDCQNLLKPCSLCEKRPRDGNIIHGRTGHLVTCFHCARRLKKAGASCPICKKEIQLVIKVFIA
Target sequence (Q00987 whole entry, looked up): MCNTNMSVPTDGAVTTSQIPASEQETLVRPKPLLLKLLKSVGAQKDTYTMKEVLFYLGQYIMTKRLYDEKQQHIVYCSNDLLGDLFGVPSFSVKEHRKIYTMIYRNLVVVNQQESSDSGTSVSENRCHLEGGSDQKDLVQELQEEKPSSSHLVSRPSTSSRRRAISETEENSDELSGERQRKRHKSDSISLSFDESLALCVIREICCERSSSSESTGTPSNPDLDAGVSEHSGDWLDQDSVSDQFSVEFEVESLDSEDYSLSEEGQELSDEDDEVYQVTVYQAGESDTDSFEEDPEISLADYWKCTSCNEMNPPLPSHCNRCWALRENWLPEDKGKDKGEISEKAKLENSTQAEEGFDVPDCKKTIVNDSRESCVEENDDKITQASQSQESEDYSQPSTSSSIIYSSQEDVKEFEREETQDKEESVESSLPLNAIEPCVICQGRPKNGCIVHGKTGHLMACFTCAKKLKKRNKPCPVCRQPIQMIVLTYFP
UPR CHOP act: activators of apoptotic CHOP UPR arm, primary screen, cell-based, CHO-CHOP luciferase reporter, luminescence, uHTS; UPR activation; percent of tunicamycin response over DMSO baseline; activation, % at 10 µM; actives 0.34% (n = 330,000);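 active = at 10 µM dose, activation of 40% or more, normalized to positive control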;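 also: 100% = tunicamycin at 10 µg/mL and 0% = DMSO alone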
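Test system: CHO CHOP reporter cells. Input: 500 CHO-CHOP cells per well. Medium: F12 with 10% FBS. Technique: luciferase luminescence. Measure: percent activation relative to tunicamycin control. Dosing: 10 µM compound, 0.5% DMSO. Timing: 16-18 h cell attachment, then 6 h compound exposure, 37 °C.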
XBP1 UPR activ: activators of adaptive XBP1 UPR arm, primary screen, cell-based, CHO-XBP1 luciferase reporter, luminescence, uHTS. IRE1-XBP1 UPR activation; percent of tunicamycin response, DMSO as zero. activation, % at 20 µM. actives 0.33% (n = 330,000);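 active = versus positive control, 20 µM dose yields 30% or more activation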;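 also: 100% = tunicamycin at 10 µg/mL and 0% = DMSO only wells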
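Material: CHO cell line with stable XBP1 luciferase reporter; schedule: 16-18 h cell attachment at 37 °C, then 6 h compound exposure; signal: glow luminescence from Steady-Glo reagent; medium: serum-containing F12 medium, 10% FBS; benchmarks: tunicamycin 10 µg/mL and vehicle-only wells; read-out: percent activation relative to tunicamycin reference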
T cruzi repl: inhibitors of intracellular T. cruzi growth, primary screen, luminescence, NIH3T3 host cells. T. cruzi beta-gal in NIH3T3, 90 h. inhibition, % (concentration not given with the values). actives 1.4% (n = 300,000). AID 1885, 2009;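 active = mean inhibition across valid replicates above about 55%, limit read from the data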;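 also: signal also drops with host cell toxicity which is not excluded here; 0% = plate median of DMSO wells and 100% = zero luminescence signal; higher percent means less beta-gal luminescence so fewer parasites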
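System: mouse NIH/3T3 fibroblasts infected with β-gal-expressing T. cruzi Tulahuen C4 / Input: NIH/3T3 cells, 5,000 per well / Buffer or medium: Low-serum DMEM with 2% FBS / Probe or stimulus: 5000 reporter trypomastigotes per well / Schedule: ≥90 h infection period, 3 h prior cell attachment / Measured by: GalScreen luminescence, 60 min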
CSC inhib: cancer stem cell viability inhibitors, primary screen, luminescence; cancer stem cell-like cells viability; inhibition, % at 7.5 µM; actives 1.1% (n = 300,000); in the data active = inhibition above about 75%; tested in HMLE shEcad cells
Beta cell apopt: inhibitors of cytokine-induced beta cell apoptosis, primary screen, luminescence; actives 0.8% (n = 300,000); INS-1E cytokine-induced death, ATP luminescence, 48 h; percent of positive-control rescue, neutral wells zero; protection from apoptosis, % (test concentration not listed);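 active = Every replicate reaches about 75%, or at least half do and their mean reaches it too, limit read from the data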;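 also: 0% = cytokine-treated negative control wells and 100% = positive control rescue; higher means more ATP so stronger rescue from cytokine killing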
Mdm2-MdmX conf: Mdm2-MdmX complex disruptors, retested hits, confirmation, luminescence, single concentration; Mdm2-MdmX binding, luminescent assay; shares compounds with Mdm2 MdmX PPI; actives 55% (n = 10,000); AID 489028, 2010; inhibition, % at 8 µM; in the data active = inhibition above about 40%
Full FLuc ctr: full-length luciferase signal inhibition, confirmation, counter-screen for Mdm2/MdmX interaction inhibitor project, cell-based, single concentration, SaOS-2; shares compounds with Mdm2 MdmX PPI; SaOS-2 full-length luciferase counterscreen, luminescence; inhibition, % at 8 µM; actives 77% (n = 6,200); AID 504607, 2011;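 active = mean inhibition at 8 µM reaching about 37%, which flags the compound as non-specific, limit read from the data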;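 also: p53-null SaOS-2 cells with luciferase driven by a doxycycline-inducible promoter; compound on cells about two nights before reading with doxycycline added after day one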
* marks the source's active call; other numbers are inactive results; ? = inconclusive; nt = no result given. Only some compounds are listed: those with a hit (about 5% of all), similar ones and a draw of the others.

SMILES | Mdm2 MdmX PPI | UPR CHOP act | XBP1 UPR activ | T cruzi repl | CSC inhib | Beta cell apopt | Mdm2-MdmX conf | Full FLuc ctr
Nc1ncnc2c1ccn2[C@@H]1O[C@H](CO)[C@@H](O)[C@H]1O | 100* | -4 | -6 | 86* | -5 | nt | 100* | 50*
c1ccc([C@@H]2CO2)cc1 | -8 | 0 | -2 | -39 | -9 | 0 | nt | nt
S=C=Nc1cccc(C2(N3CCCCC3)CCCCC2)c1 | 69* | 4 | -5 | nt | 5 | -1 | 23 | nt
CNC(=O)N(C)c1ccc(C(O)(C(=O)OC)C(F)(F)F)cc1 (centres undefined) | 5 | 2 | -6 | -10 | 0 | -3 | nt | nt
Cc1cc(-c2ccccc2)cc(-c2ccccc2)[n+]1CCc1ccccc1 | 61* | 0 | -3 | 59* | 16 | 133* | 12 | nt
c1ccc2c(CN3CCN(C4CCCCC4)CC3)c[nH]c2c1 | 16 | -2 | 0 | 1 | 2 | 5 | nt | nt
CCCNC(=O)N1[C@H]2CC[C@@H]1C(C(=O)OC)=C(c1ccc(F)cc1F)C2 | 19 | 0 | 7 | nt | -14 | 3 | nt | nt
Cc1cnc(NC(=O)CN2CCCCC2)s1 | -30 | 0 | 1 | 3 | -3 | -3 | nt | nt
COc1cc2c(cc1OC)-c1c3c(cc4c1[C@@H](C2)N(C)CC4)OCO3 | 54* | -2 | -2 | 29 | nt | 61 | 48* | 40*
COc1ccccc1NC(=O)c1cn(CCC#N)nc1-c1cccc(Cl)c1 | -11 | 2 | -7 | 6 | -9 | 1 | nt | nt
COc1cccc(OC)c1C1=NCC(=O)Nc2c1oc1ccc(Br)cc21 | 70* | 0 | 18 | 0 | 58 | 26 | 68* | 78*
O=[N+]([O-])c1ccc(C2C3C(c4ccccc4)=NC4(CCCC4)N32)cc1 (centres undefined) | 18 | -3 | 0 | -3 | 12 | 13 | nt | nt
COC(=O)C1=Nc2ccccc2/C1=C\c1c(O)n(-c2ccc(Br)cc2)c(=O)[nH]c1=O | nt | nt | nt | nt | 9 | -3 | nt | nt
COC(=O)C1=C(c2cccc(C#N)c2)C[C@@H]2CC[C@H]1N2C(=O)NC1CC1 | -9 | 0 | -3 | nt | -13 | -4 | nt | nt
CC1=NCCc2c1[nH]c1cc(O)ccc21 | 3 | -1 | -1 | nt | -11 | 7 | nt | nt
CCCCCCCSc1cc(OC)c(CCNC)cc1OC | 53* | -2 | 6 | 20 | 41 | -2 | 26 | nt
COc1ccc2c(c1)[nH]c1c(C)nccc12 | 90* | -3 | -11 | nt | 12 | -13 | 90* | 23
O=C1CN=C(c2ccc(Br)cc2)c2oc3ccccc3c2N1 | 58* | 1 | 1 | 2 | -5 | 3 | 22 | nt
OC(CN1CCC(c2c[nH]c3ccccc23)CC1)C(F)(F)F (centres undefined) | 6 | 2 | -1 | -7 | nt | nt | nt | nt
CCn1c(P(C)(=O)O)nc2ccccc21 | -12 | 2 | 0 | -4 | -1 | -6 | nt | nt
O=[N+]([O-])c1ccccc1-c1cc(-c2ccccc2)cc(-c2ccccc2)[n+]1Cc1ccccc1Cl | 88* | -3 | -1 | 56* | 36 | 134* | 69* | 22
C[C@@H]1C[C@H]2OC(=O)C3(CO3)[C@H]2[C@H](O)[C@]2(C)C(=O)C3OC3[C@@H]12 (some centres undefined) | 51* | 37 | -4 | -41 | 58 | -8 | 36 | 21
CCCCCSc1cc(OC)c(CCNC)cc1OC | 53* | 1 | 0 | 45 | 30 | 45 | 5 | nt
O=[N+]([O-])c1cccc(NP(=O)(Oc2ccccc2)Oc2ccccc2)c1 | 18 | 2 | -1 | -18 | 6 | 2 | nt | nt
COc1cccc(C2CCN(CC(=O)Nc3cc(Cl)ccc3OC)CC2O)c1 (centres undefined) | 1 | -2 | -4 | 11 | 0 | 2 | nt | nt
SMILES | Mdm2 MdmX PPI | UPR CHOP act | XBP1 UPR activ | T cruzi repl | CSC inhib | Beta cell apopt | Mdm2-MdmX conf | Full FLuc ctr
COC(=O)C1=C(c2ccc(F)cc2OCc2ccccc2)C[C@@H]2CC[C@H]1N2C(=O)NCCOc1ccccc1Cl | 57* | 4 | 7 | nt | 23 | 4 | 29 | nt
C=C1C(=O)O[C@@H]2C[C@@H](C)[C@@H]3C=CC(=O)[C@@]3(C)[C@@H](O)[C@H]12 | 95* | -9 | -12 | 43 | 52 | 112* | 99* | 51*
CCCCCn1c(=O)c(C(=O)Nc2ccccc2Cl)c(O)c2ccccc21 | 6 | 9 | 0 | -19 | 18 | 64 | nt | nt
CN(C)CCN(C(=O)COc1ccc(Cl)cc1)c1nc2cc3c(cc2s1)OCO3 | -2 | 0 | -4 | 35 | -15 | nt | nt | nt
c1ccc2c(N3CCNCC3)nsc2c1 | 53* | 0 | -2 | -5 | 13 | 2 | 64* | 30
CC(=O)c1c(C)n(C2CCCCC2)c2ccc(O)cc12 | 82* | -1 | -2 | -1 | 4 | nt | 82* | 48*
COc1cc2c(cc1OC)-c1c(OC)c(OC)cc3c1C(C2)N(C)CC3 (centres undefined) | 44 | -3 | 0 | 34 | 26 | nt | nt | nt
O=c1[nH]c(=O)n(-c2ccccc2)c(O)c1/C=C1/C(c2ccccc2)=Nc2ccccc21 | 61* | 3 | 0 | 7 | 88* | 8 | 62* | 75*
COc1cc(/C=C(/C)[N+](=O)[O-])ccc1OCc1ccccc1Cl | 95* | -11 | -7 | 61* | 78* | 92* | 100* | 51*
CCn1c(NN=O)nc2ccccc21 | 77* | 11 | 5 | ? | 52 | 99* | 72* | 21
COC(=O)C1=C(c2ccccc2OCc2ccccc2)C[C@@H]2CC[C@H]1N2C(=O)NCc1ccc(N(C)C)cc1 | 62* | 15 | -3 | nt | 47 | -5 | 1 | nt
C1=NCCc2c1[nH]c1ccccc21 | 52* | 2 | -1 | 27 | -4 | nt | -54 | nt
COC(=O)C1=CO[C@@H](C)[C@@H]2CN(CCc3c[nH]c4ccccc34)CC[C@H]12 | 11 | 3 | -2 | 33 | 22 | -1 | nt | nt
O=C1CN=C(c2ccccc2)c2oc3ccc(Br)cc3c2N1 | 4 | 0 | 0 | 5 | -19 | 2 | nt | nt
